In the library only some 2% were active in any assay of this set; here they are far more common.
PABP1 MLLE inh: inhibitors of microRNA-mediated deadenylation, human PABP1 MLLE binding. P11940. AID 588489. inhibition, % at 20 µM. hit rate 0.36% among 360,000. GST-MLLE / FITC-PAM2 fluorescence polarization; in the data active = inhibition above about 35%, passing the limit was not always enough;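 note: plate controls were DMSO wells with GST-MLLE for no effect and wells lacking GST-MLLE protein for full effect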
Target sequence (P11940 whole entry, looked up): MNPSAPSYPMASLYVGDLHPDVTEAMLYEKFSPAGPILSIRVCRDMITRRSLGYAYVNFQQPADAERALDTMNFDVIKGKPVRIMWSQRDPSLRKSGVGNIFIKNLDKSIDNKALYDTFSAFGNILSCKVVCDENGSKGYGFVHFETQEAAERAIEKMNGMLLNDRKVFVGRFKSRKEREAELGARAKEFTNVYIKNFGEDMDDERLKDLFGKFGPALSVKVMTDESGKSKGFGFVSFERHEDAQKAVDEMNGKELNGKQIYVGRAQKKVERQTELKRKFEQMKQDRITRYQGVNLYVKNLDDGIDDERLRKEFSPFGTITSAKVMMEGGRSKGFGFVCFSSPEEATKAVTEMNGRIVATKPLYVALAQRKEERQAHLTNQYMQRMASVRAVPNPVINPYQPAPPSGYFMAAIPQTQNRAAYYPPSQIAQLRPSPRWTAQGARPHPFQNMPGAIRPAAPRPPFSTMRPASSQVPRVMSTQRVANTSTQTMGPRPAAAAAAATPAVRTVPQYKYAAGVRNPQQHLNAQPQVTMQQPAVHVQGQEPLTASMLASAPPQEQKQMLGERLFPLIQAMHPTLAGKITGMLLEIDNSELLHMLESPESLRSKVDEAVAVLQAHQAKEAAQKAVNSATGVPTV
FID counter: fluorescent intercalator displacement, NS3 helicase counter-screen | DNA fluorescent intercalator displacement, fluorescence | inhibition, % at 7.9 µM | hit rate 0.17% among 290,000 | AID 1845; in the data active = inhibition above about 37%;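 note: 0% = vehicle and 100% = reference compound; higher means more ethidium bromide displaced from hairpin DNA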
eIF4H FP inh: inhibitors of RNA binding by human eIF4H | Q15056 | eIF4H fluorescence polarization binding assay | inhibition, % at 35 µM | hit rate 0.94% among 290,000;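 note: calls also rest on retests at 20 µM and on dose response follow-up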
HCV core dimer: blocks dimerization of HCV core protein; TR-FRET GST/Flag-core106 dimerization, 1536-well; inhibition, % at 5 µM; hit rate 0.33% among 300,000; AID 1899;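 active = inhibition above the mean of all tested compounds plus 3 SD, set per screening campaign, cut at about 45% in these data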
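Material: GST/Flag-tagged HCV core106 proteins. Incubation: 4 h, 22.5 °C incubation. Read-out basis: inhibition (%) from 671 over 617 nm ratio. Measured by: TR-FRET, excitation 340 nm, emission 617 and 671 nm.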
PABP FP inh: PABP-poly(A) binding inhibition; P11940; PABP-poly(A) RNA binding, fluorescence polarization; inhibition, % at 35 µM; hit rate 1% among 290,000; AID 2014;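 note: calls also rest on retests at 20 µM and on dose response follow-up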
HCV NS3 hel inh: inhibitors of Hepatitis C virus NS3 helicase; NS3 helicase DNA unwinding, Cy5 molecular beacon fluorescence; inhibition, % at 10.9 µM; hit rate 0.56% among 290,000; AID 1800;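 active = inhibition above the mean of all tested compounds plus 3 SD, set per campaign, cut at about 35% in these data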;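 note: 0% = DMSO wells and 100% = thioflavine S control wells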
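Material: hepatitis C virus NS3 helicase domain fragment enzyme; measured by: Cy5 fluorescence, 0 and 60 min reads; control set: DMSO and thioflavine S; incubation: 60 min unwinding reaction at 25 °C after ATP addition; read-out basis: % inhibition from 60/0 min fluorescence ratio, DMSO 0%, thioflavine S 100%; repeats: singlicate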
* hit, by the source's call; ? = inconclusive; . = no result shown. Unless noted, the rule behind the calls is not given here.

SMILES	PABP1 MLLE inh	FID counter	eIF4H FP inh	HCV core dimer	PABP FP inh	HCV NS3 hel inh
CN[C@@H](CO)C(=O)NC[C@H]1O[C@@H](n2cc(C)c(=O)[nH]c2=O)C[C@@H]1O	4	.	.	.	.	.
O=C(Nc1ccccc1)N1CCCC2CCCCC21 (stereo unspecified)	9	-4	5	-3	0	-6
CCCN(CC(=O)Nc1ccc(F)c(F)c1F)C(=O)CN1C(=O)NC2(CCCCC2)C1=O	-1	.	.	.	.	.
CC(C)(C)OC(=O)C[C@@H]1C/C=C\C[C@@H](CC(=O)N[C@H](CO)Cc2ccccc2)C(=O)N2CCC[C@H]2COC1=O	9	.	.	.	.	.
COC(=O)C1=COC(OC2OC(CO)C(O)C(O)C2O)C2C1C=CC2(O)CO (stereo unspecified)	-1	.	89*	0	62*	.
O=c1cc(CCl)nc2sc3ccccc3n12	-3	0	28	27	?	4
Cc1cccc(-n2c(O)c(C=Nc3ccc(O)cc3)c3ccccc3c2=O)n1	-12	-12	6	-12	-5	1
CCCN(C(=O)CSCc1ccc(C)cc1)c1c(N)n(Cc2ccccc2)c(=O)[nH]c1=O	-27	.	.	.	.	.
Cc1cc(O)c(CN2CCN(S(=O)(=O)c3cccs3)CC2)cc1C(C)C	14	.	.	.	.	.
CN(c1ccccc1)S(=O)(=O)c1cccc(C(=O)NC2CCCCC2)c1	85*	.	.	.	.	.
CC(/C=N/n1c(-c2ccccc2)n[nH]c1=S)=C\c1ccco1	1	-13	36	28	4	12
C[C@H]1CN([C@@H](C)CO)C(=O)c2cc(C#CC3CCCC3)cnc2O[C@H]1CN(C)C(=O)Cc1ccccn1	-6	.	.	.	.	.
COc1cc(C2Nc3cccc4cccc(c34)N2)ccc1OC(C)=O	19	2	105*	-5	88*	0
CC(=O)c1c(N2CCN(C)CC2)nc(=S)n(Cc2ccccc2)c1C	23	1	41	-7	2	-8
COc1ccc(OCc2nn3c(-c4ccco4)nnc3s2)cc1	11	-18	11	11	18	-1
O=Cc1ccc(O)cc1O	-4	2	-4	-2	-4	4
NS(=O)(=O)c1ccc(N/N=C/c2ccc(O)c(O)c2O)c([N+](=O)[O-])c1	42*	0	96*	.	49	26
Cc1nc(NC(=O)C2CCCC2)sc1Cc1ccc2c(c1)OCO2	-2	-8	-5	-4	0	-19
CC1=C(C(=O)Nc2ccccc2C)C(c2ccc(C)o2)n2c(s/c(=C/c3ccccc3)c2=O)=N1 (stereo unspecified)	-9	-15	7	48*	8	12
N=c1c(C(=O)NCCc2ccccc2)cc2c(=O)n3ccccc3nc2n1Cc1ccco1	0	-19	93*	25	47	4
COc1ccc(CCNC(=O)c2ccc(OCc3c(C)noc3C)cc2)cc1OC	-6	.	.	.	.	.
O=C1CCC/C=C/C[C@H](CC(=O)N(CCO)Cc2ccccc2)C(=O)N[C@@H](Cc2ccccc2)CO1	3	.	.	.	.	.
COc1cccc(/C=C2\NC(=O)NC2=O)c1O	-10	-1	-2	-11	15	-2
CCOc1ccc(NC(=S)NC(=O)c2cccnc2)c([N+](=O)[O-])c1	44*	-3	-13	12	0	5
COc1ccc(C(=S)N2CCC(C(N)=O)CC2)cc1Br	42*	5	-8	0	-14	7
SMILES	PABP1 MLLE inh	FID counter	eIF4H FP inh	HCV core dimer	PABP FP inh	HCV NS3 hel inh
COc1cc(C2C(C(=O)c3ccc(C)o3)=C(O)C(=O)N2c2cc(C)on2)cc(OC)c1OC (stereo unspecified)	12	.	.	1	.	.
O=c1c2ccccc2sn1-c1ccc(F)cc1	37*	.	.	.	.	.
O=C(c1ccc(CS(=O)c2ccccc2Cl)o1)N1CCN(c2ccccn2)CC1 (stereo unspecified)	7	-40	1	9	-1	-2
CCOC(=O)/C(=C\c1ccc(C)cc1)NC(=O)c1ccccc1	5	-4	78*	-1	54*	-5
O=C(CNC(=O)C12CC3CC(CC(C3)C1)C2)NC1=NCCS1	45*	-8	-5	1	4	6
CC1CCN(C(=O)COC(=O)/C=C/c2ccco2)CC1	7	.	.	.	.	.
CCc1c(C2(O)CCCCC2)[nH]c2ccc(C(F)(F)F)cc12	-5	-7	-7	-5	3	-44
CCCCC1=CC2=C(c3ccco3)C(=O)C(C)(OC(=O)c3ccc(OC)cc3)C(=O)C2=CN1c1ccc(OC)cc1 (stereo unspecified)	-11	.	?	58*	?	.

Bioassay records (PubChem BioAssay)
